Assay results from PMC3558982 (Chemical science (Royal Society of Chemistry : 2010), 2013).
Like-named read-outs stand apart in the source and are kept apart here.

Tests used:
Ddp1 = details: 30 minutes at 37 °C; ref 22c; cited from earlier work
[1] = Stability in aqueous solution at room temperature; format: physicochemical; details: for decomposition in aqueous solution: neutral pH, 40 days at room temperature
Ddp1 phosphohydrolase = Ddp1 phosphohydrolase (Saccharomyces cerevisiae, UniProt Q99321); experiment: Inhibition of His-Ddp1 mediated Ap5A hydrolysis; format: biochemical, yeast; details: for inhibition profile of Ddp1 mediated Ap5A hydrolysis (in words): compared with 5PP-IP5, Figures 5b and S4
Sequence of Ddp1 phosphohydrolase (Q99321 whole entry): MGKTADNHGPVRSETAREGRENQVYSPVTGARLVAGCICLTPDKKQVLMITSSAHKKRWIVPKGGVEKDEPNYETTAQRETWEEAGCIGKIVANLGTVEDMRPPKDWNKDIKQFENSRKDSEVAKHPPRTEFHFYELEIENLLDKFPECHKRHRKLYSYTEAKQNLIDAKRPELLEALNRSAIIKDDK

[2] = 1H and 31P NMR titration in D2O; format: physicochemical; details: D2O with 140mM K+, 10mM Na+, 1mM Mg2+, room temperature
protein kinase Akt = protein kinase Akt (Homo sapiens, UniProt P31749); experiment: Inhibition of Akt phosphorylation at threonine 308 by PDK1; format: biochemical
Sequence of protein kinase Akt (P31749 whole entry): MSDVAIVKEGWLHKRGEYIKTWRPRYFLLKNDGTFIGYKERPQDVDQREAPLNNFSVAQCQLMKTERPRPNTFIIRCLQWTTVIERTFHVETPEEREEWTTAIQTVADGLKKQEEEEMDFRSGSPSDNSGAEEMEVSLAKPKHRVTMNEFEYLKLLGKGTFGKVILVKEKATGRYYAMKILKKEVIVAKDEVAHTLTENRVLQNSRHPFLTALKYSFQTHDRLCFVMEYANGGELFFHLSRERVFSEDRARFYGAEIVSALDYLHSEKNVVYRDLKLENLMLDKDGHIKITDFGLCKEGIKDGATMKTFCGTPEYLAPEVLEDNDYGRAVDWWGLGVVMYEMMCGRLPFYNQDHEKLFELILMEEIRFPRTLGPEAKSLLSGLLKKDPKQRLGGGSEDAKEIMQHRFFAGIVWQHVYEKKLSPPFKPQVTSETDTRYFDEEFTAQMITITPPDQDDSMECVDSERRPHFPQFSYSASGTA
In short: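 Akt Thr308 phosphorylation was detected by Western blot with a phosphospecific antibody, with a total-Akt blot as loading control. IC50 was determined in three independent experiments.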

decomposition in aqueous solution [1] | inhibition profile of Ddp1 mediated Ap5A hydrolysis (in words) (Ddp1 phosphohydrolase) | pD of ring inversion (conformational change) [2] | SMILES | hydrolysis by Ddp1 (Ddp1) | further results
 |  |  | O=P(O)(O)OC1[C@@H](OP(=O)(O)O)[C@@H](OP(=O)(O)O)C(OP(=O)(O)OP(=O)(O)O)[C@H](OP(=O)(O)O)[C@H]1OP(=O)(O)O (stereo partly shown) [1PP-IP5] | completely hydrolysed to IP6 | 
no signs of decomposition | very similar inhibition profiles |  | O=P(O)(O)CP(=O)(O)O[C@@H]1[C@@H](OP(=O)(O)O)[C@H](OP(=O)(O)O)[C@H](O)[C@H](OP(=O)(O)O)[C@H]1OP(=O)(O)O [5PCP-IP4] |  | 
no signs of decomposition | very similar inhibition profiles | ~8.8 | O=P(O)(O)CP(=O)(O)O[C@H]1[C@H](OP(=O)(O)O)[C@@H](OP(=O)(O)O)[C@@H](OP(=O)(O)O)[C@@H](OP(=O)(O)O)[C@@H]1OP(=O)(O)O [5PCP-IP5] |  | decomposition at low or high pD ([1]; pD 2.0 or 13.0, 40 days at room temperature): no detectable decomposition; IC50 (protein kinase Akt; read-out: IC50, inhibition of Akt phosphorylation at threonine 308, purified inactive Akt and activated PDK1, three independent experiments): 129 nM
 |  | ~8.8 | O=P(O)(O)O[C@H]1[C@@H](OP(=O)(O)O)[C@H](OP(=O)(O)O)[C@@H](OP(=O)(O)OP(=O)(O)O)[C@H](OP(=O)(O)O)[C@H]1OP(=O)(O)O [5PP-IP5, reference compound] | no signs of hydrolysis | IC50 (Ddp1 phosphohydrolase): 2500 nM; IC50 (protein kinase Akt): 217 nM
 |  |  | O=P(O)(O)OC1C(OP(=O)(O)O)C(OP(=O)(O)O)C(OP(=O)(O)O)C(OP(=O)(O)O)C1OP(=O)(O)O (stereo not shown) [IP6, inositol hexakisphosphate, reference compound] |  | IC50 in Ddp1 Ap5A hydrolysis relative to 5PP-IP5 (Ddp1 phosphohydrolase; data not shown): more than ten times higher
